# Data from ChEMBL document CHEMBL5108061, “Lectin-Targeted Prodrugs Activated by Pseudomonas aeruginosa for Self-Destructive Antibiotic Release” (J Med Chem, 2022).
# How the values were obtained:
# Elastase [1] = target: T1, Elastase (Pseudomonas aeruginosa (strain ATCC 15692 / PAO1 / 1C / PRS 101 / LMG12228), UniProt P14756); assay: Prodrug activation assessed as LasB- mediated drug release in Pseudomonas aeruginosa PA14 cell supernatant and measured after 24 hrs by HPLC-MS analysis
# Pseudomonas aeruginosa [2] = assay: Antibacterial activity against Pseudomonas aeruginosa PA14 assessed inhibition of bacterial growth incubated for 18 to 20 hrs by broth microdilution method; assay type: functional; details: time 18-20 hrs
# How it was run: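 Broth microdilution per EUCAST in Müller-Hinton broth II, no matrix preincubation. […] Inoculum from overnight LB-agar colonies adjusted to OD600 0.08–0.13, diluted 1:100, final 5 × 10^5 cfu/mL.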
# Pseudomonas aeruginosa [3] = assay: (§1) Antibacterial activity against Pseudomonas aeruginosa PA14 assessed inhibition of bacterial growth preincubated for 10 mins in matrix containing human blood plasma spiked with Pseudomonas aeruginosa cell culture supernatant in PBS buffer followed by overnight grown bacterial culture addition incubated for 18 to 20 hrs by broth microdilution method; assay type: functional
# How it was run: (§2)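 Prodrug serial dilutions in PBS/20% DMSO (1 mM to 1.9 μM) were diluted about 1:20 into matrix. Matrices: plasma 5 mL + PA14 LB-culture sterile filtrate 1 mL + PBS 4 mL; filtrate 1 mL + PBS 9 mL; PBS alone; plasma 5 mL + LB 1 mL + PBS 4 mL. Preincubation was 3 h at 37 °C, or <10 min at room temperature.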
# [4] = Stability of compound in human blood plasma spiked with Pseudomonas aeruginosa PA14 matrix assessed as hydrolysis of prodrug and measured upto 3 hrs by HPLC-MS/MS analysis; assay type: ADME, cell-free
# Pseudomonas aeruginosa [5] = assay: (§3) Antibacterial activity against Pseudomonas aeruginosa PA14 assessed inhibition of bacterial growth preincubated for 10 mins in PBS buffer followed by overnight grown bacterial culture addition incubated for 18 to 20 hrs by broth microdilution method; assay type: functional; how it was run: as §2
# [6] = target: T2, PA-I galactophilic lectin (Pseudomonas aeruginosa (strain ATCC 15692 / PAO1 / 1C / PRS 101 / LMG12228), UniProt Q05097); assay: Competitive binding affinity to recombinant Pseudomonas aeruginosa LecA expressed in Escherichia coli BL21(DE3) incubated for 30 to 60 mins by fluorescent polarization assay
# T2 sequence (Q05097 whole entry): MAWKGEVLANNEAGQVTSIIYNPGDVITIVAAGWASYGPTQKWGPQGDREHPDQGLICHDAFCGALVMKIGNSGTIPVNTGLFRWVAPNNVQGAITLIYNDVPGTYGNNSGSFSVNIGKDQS
# How it was run: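 Recombinant LecA (E. coli BL21(DE3), galactosyl-sepharose purified) at 40 μM with 20 nM fluorescein-galactoside reporter in TBS/Ca pH 7.4; compounds serially diluted with 30% DMSO co-solvent, technical triplicates; 30–60 min at 22 °C; fluorescence polarization (ex 485/em 535); four-parameter fit with plateaus fixed by pNP-β-D-Gal control; ≥3 independent experiments.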
# Elastase [7] = target: T1, Elastase; assay: Prodrug activation assessed as LasB-mediated drug release in Pseudomonas aeruginosa PA14 cell supernatant in presence of human blood plasma and measured for 3 hrs by HPLC-MS analysis; assay type: cell-free
# Pseudomonas aeruginosa [8] = assay: as §3, with “3 hrs in matrix containing Pseudomonas aeruginosa cell culture supernatant” for “10 mins”; assay type: functional; details: time 21-23 hrs; how it was run: as §2
# Pseudomonas aeruginosa [9] = assay: Antibacterial activity against Pseudomonas aeruginosa PA14 assessed inhibition of bacterial growth preincubated for 3 hrs in PBS buffer followed by overnight grown bacterial culture addition incubated for 18 to 20 hrs by broth microdilution method; assay type: functional; details: time 21-23 hrs; how it was run: as §2
# Pseudomonas aeruginosa [10] = assay: as §1, with “3 hrs” for “10 mins”, “containing 50%” for “containing”, “and 10%” for “spiked with”, “PBS” for “PBS buffer”; assay type: functional; details: time 21-23 hrs; how it was run: as §2
# Pseudomonas aeruginosa [11] = assay: as §1, with “fresh LB medium” for “Pseudomonas aeruginosa cell culture supernatant”, “PBS” for “PBS buffer”; assay type: functional; how it was run: as §2
# Pseudomonas aeruginosa [12] = assay: as §1, with “3 hrs” for “10 mins”, “fresh LB medium” for “Pseudomonas aeruginosa cell culture supernatant”, “PBS” for “PBS buffer”; assay type: functional; details: time 21-23 hrs; how it was run: as §2
# Pseudomonas aeruginosa [13] = assay: as §1, with “3 hrs” for “10 mins”; assay type: functional; how it was run: as §2
# [14] = Protein binding in human plasma at 1 uM incubated for incubated for 2 hrs by HPLC-MS/MS analysis; assay type: ADME, cell-free
# How it was run: (§4)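 Rapid equilibrium dialysis; compound at 1 μM final in pooled CD-1 mouse plasma or pooled mixed-gender human plasma, dialysed against buffer; naproxen as high-binding control.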
# [15] = Protein binding in CD-1 mouse plasma at 1 uM incubated for incubated for 2 hrs by HPLC-MS/MS analysis; assay type: ADME, cell-free; how it was run: as §4
# [16] = Stability in mouse plasma assessed as half life at 1 uM and measured upto 240 mins by HPLC-MS/MS analysis; assay type: ADME, cell-free; details: 4 h
# How it was run: (§5)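 Compound at 1 μM final in prewarmed mouse or human plasma (pH 7.4), 37 °C, sampled at 0–240 min; extracted with acetonitrile containing caffeine internal standard; HPLC-MS/MS, peak area normalized to internal standard and time 0; procaine and procainamide controls; ≥3 independent repeats.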
# [17] = Stability in human plasma assessed as half life at 1 uM and measured upto 240 mins by HPLC-MS/MS analysis; assay type: ADME, cell-free; details: 4 h; how it was run: as §5
# [18] = Drug uptake in human A549 cells assessed as intracellular accumulation at 10 ug/ml incubated for 15 to 60 mins by HPLC-MS/MS analysis; assay type: ADME, cell-based; details: time 15-60 min, dose 10 µg/ml
# How it was run: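 A549 cells grown to 95% confluence in DMEM/10% FCS, exposed to 10 μg/mL compound for 15, 30 and 60 min at 37 °C; washed twice with PBS, lysed in MeOH; medium, washes and extracts extracted with MeOH containing caffeine internal standard and quantified by HPLC-MS/MS against calibration/QC samples; technical duplicates, two biological replicates.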
# [19] = target: Fucose-binding lectin PA-IIL (Pseudomonas aeruginosa (strain ATCC 15692 / DSM 22644 / CIP 104116 / JCM14847 / LMG 12228 / 1C / PRS 101 / PAO1), UniProt Q9HYN5); assay: Competitive binding affinity to recombinant Pseudomonas aeruginosa PAO1 LecB expressed in Escherichia coli BL21(DE3) incubated for 4 to 8 hrs by fluorescent polarization assay
# A549 = assay: Cytotoxicity against human A549 cells assessed as reduction in cell viability incubated for 24 hrs by MTT assay
# [20] = Metabolic stability in mouse liver microsomes assessed as intrinsic clearance measured per mg protein at 100 uM preincubated for 5 mins followed by NADPH addition and measured upto 60 mins by HPLC-MS/MS analysis; assay type: ADME, Microsome; details: time 65 min, read-out: CLH
# How it was run: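 Mouse liver microsomes (5 μL of 20 mg/mL) were mixed with 2 μL of 100 μM compound in 100 mM phosphate buffer and warmed 5 min at 37 °C. NADPH (10 μL of 20 mM) started the reaction, run in triplicate at 150 rpm. Samples were quenched with acetonitrile at 0–60 min and read by HPLC-MS/MS. Half-life came from linear regression of the 0-min-normalized areas, and CLint was derived from it.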
# [21] = Metabolic stability in mouse liver microsomes assessed as half life at 100 uM preincubated for 5 mins followed by NADPH addition and measured upto 60 mins by HPLC-MS/MS analysis; assay type: ADME, Microsome; details: time 65 min
# How it was run: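 Thawed mouse liver microsomes (20 mg/mL stock) were pre-incubated with compound (100 μM stock) in 100 mM phosphate buffer for 5 min at 37 °C. Reactions were started with NADPH (20 mM stock) and run in triplicate at 37 °C with shaking. Samples taken at 0, 5, 15, 30 and 60 min were quenched with acetonitrile and analysed by HPLC-MS/MS. Peak areas were normalised to 0 min, and half-life came from linear regression.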
# Chain of Fucose-binding lectin PA-IIL (Q9HYN5 whole entry): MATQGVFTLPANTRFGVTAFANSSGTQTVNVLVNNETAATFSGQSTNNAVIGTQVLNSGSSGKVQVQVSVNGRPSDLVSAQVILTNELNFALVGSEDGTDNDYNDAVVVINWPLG
# T1 sequence (P14756 whole entry): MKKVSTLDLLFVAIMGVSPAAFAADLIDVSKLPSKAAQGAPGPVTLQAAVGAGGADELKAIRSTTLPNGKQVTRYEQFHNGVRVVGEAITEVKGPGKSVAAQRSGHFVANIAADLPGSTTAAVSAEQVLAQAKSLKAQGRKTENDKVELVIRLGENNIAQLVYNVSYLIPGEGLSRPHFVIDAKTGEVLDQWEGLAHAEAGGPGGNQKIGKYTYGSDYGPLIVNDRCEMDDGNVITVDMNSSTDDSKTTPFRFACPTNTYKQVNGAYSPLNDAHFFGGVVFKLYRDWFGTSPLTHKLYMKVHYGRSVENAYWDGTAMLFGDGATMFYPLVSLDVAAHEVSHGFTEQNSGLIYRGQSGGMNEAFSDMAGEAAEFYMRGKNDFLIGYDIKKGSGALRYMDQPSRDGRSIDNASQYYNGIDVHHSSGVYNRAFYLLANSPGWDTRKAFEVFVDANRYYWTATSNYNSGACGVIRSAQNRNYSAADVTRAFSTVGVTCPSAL
Structure (SMILES),MIC (Pseudomonas aeruginosa [2]),MIC (Pseudomonas aeruginosa [3]),Stability [4],MIC (Pseudomonas aeruginosa [5]),IC50 [6],Drug metabolism (Elastase [7]),MIC (Pseudomonas aeruginosa [8]),MIC (Pseudomonas aeruginosa [9]),MIC (Pseudomonas aeruginosa [10]),MIC (Pseudomonas aeruginosa [11]),MIC (Pseudomonas aeruginosa [12]),MIC (Pseudomonas aeruginosa [13]),further results
CC(C)C[C@H](N)C(=O)N[C@@H](C)C(=O)N[C@H]1CCN(c2cc3c(cc2F)c(=O)c(C(=O)O)cn3C2CC2)C1,58 µM,–,–,–,–,–,–,–,–,–,–,–,Drug metabolism (Elastase [1]): Metabolite_Notdetected
CC(C)C[C@H](NC(=O)CNC(=O)[C@H](C)NC(=O)c1ccc(S[C@@H]2O[C@H](CO)[C@H](O)[C@H](O)[C@H]2O)cc1)C(=O)N[C@@H](C)C(=O)NC[C@@H]1CCN(c2cc3c(cc2F)c(=O)c(C(=O)O)cn3C2CC2)C1,–,3.13 µM,Stable,> 25 µM,28 µM,Metabolite_Detected,1.56 µM,> 25 µM,1.56 µM,> 25 µM,12.5 µM,1.56 µM,–
CC(C)C[C@H](NC(=O)CNC(=O)[C@H](C)NC(=O)c1ccc(S(=O)(=O)NC[C@H]2O[C@@H](C)[C@@H](O)[C@@H](O)[C@@H]2O)cc1)C(=O)N[C@@H](C)C(=O)N[C@H]1CCN(c2cc3c(cc2F)c(=O)c(C(=O)O)cn3C2CC2)C1,–,0.78 µM,Stable,> 25 µM,–,Metabolite_Detected,0.39 µM,> 25 µM,0.1 µM,≥ 25 µM,0.78 µM,1.56 µM,PPB [14]: 51.1%; PPB [15]: 30.1%; t1/2 [16]: 1.23 h; t1/2 [17]: 2.25 h; Drug uptake [18]: 55 ng/mL; IC50 [19]: 3.59 µM; IC50 (A549): > 50 µM
O=[N+]([O-])c1ccc(O[C@@H]2O[C@H](CO)[C@H](O)[C@H](O)[C@H]2O)cc1,–,–,–,–,61.9 µM,–,–,–,–,–,–,–,–
O=C(O)c1cn(C2CC2)c2cc(N3CCNCC3)c(F)cc2c1=O [CIPROFLOXACIN],0.125 µM,0.25 µM,–,0.125 µM,–,–,–,0.125 µM,0.156 µM,0.156 µM,0.156 µM,–,–
CC(C)C[C@H](NC(=O)CNC(=O)[C@H](C)NC(=O)c1ccc(S(=O)(=O)NC[C@H]2O[C@@H](C)[C@@H](O)[C@@H](O)[C@@H]2O)cc1)C(=O)N[C@@H](C)C(=O)NC[C@@H]1CCN(c2cc3c(cc2F)c(=O)c(C(=O)O)cn3C2CC2)C1,–,3.13 µM,Stable,> 25 µM,–,Metabolite_Detected,1.56 µM,> 25 µM,1.56 µM,≥ 25 µM,12.5 µM,3.13 µM,IC50 [19]: 4.29 µM
CC(C)C[C@H](NC(=O)CNC(=O)[C@H](C)NC(=O)c1ccc(S[C@@H]2O[C@H](CO)[C@H](O)[C@H](O)[C@H]2O)cc1)C(=O)N[C@@H](C)C(=O)N[C@H]1CCN(c2cc3c(cc2F)c(=O)c(C(=O)O)cn3C2CC2)C1,–,0.195 µM,Stable,> 25 µM,29.8 µM,Metabolite_Detected,0.195 µM,> 25 µM,0.1 µM,≥ 25 µM,0.78 µM,0.78 µM,PPB [14]: 97.2%; PPB [15]: 74%; t1/2 [16]: > 4 h; t1/2 [17]: > 4 h; IC50 (A549): 21.7 µM
Cl.N[C@H]1CCN(c2cc3c(cc2F)c(=O)c(C(=O)O)cn3C2CC2)C1,0.027 µM,–,–,–,–,–,–,–,–,–,–,–,microsomal CLint at 100 µM [20]: < 23 µL/min/mg; half-life at 100 µM [21]: > 1 h; t1/2 [16]: > 4 h; t1/2 [17]: 2.25 h; Drug uptake [18]: 2000 ng/mL
NC[C@@H]1CCN(c2cc3c(cc2F)c(=O)c(C(=O)O)cn3C2CC2)C1,0.29 µM,–,–,–,–,–,–,–,–,–,–,–,–
CC(C)C[C@H](N)C(=O)N[C@@H](C)C(=O)NC[C@H]1CCN(c2cc3c(cc2F)c(=O)c(C(=O)O)cn3C2CC2)C1,28 µM,–,–,–,–,–,–,–,–,–,–,–,–
CC(C)C[C@H](NC(=O)CNC(=O)[C@H](C)NC(=O)c1ccc(S[C@@H]2O[C@H](CO)[C@H](O)[C@H](O)[C@H]2O)cc1)C(=O)N[C@@H](C)C(=O)N1CCN(c2cc3c(cc2F)c(=O)c(C(=O)O)cn3C2CC2)CC1,–,≥ 25 µM,Stable,> 25 µM,31.7 µM,Metabolite_Notdetected,≥ 25 µM,> 25 µM,≥ 25 µM,> 25 µM,≥ 25 µM,≥ 25 µM,–
CC(C)C[C@H](NC(=O)CNC(=O)[C@H](C)NC(=O)c1ccc(S(=O)(=O)NC[C@H]2O[C@@H](C)[C@@H](O)[C@@H](O)[C@@H]2O)cc1)C(=O)N[C@@H](C)C(=O)N1CCN(c2cc3c(cc2F)c(=O)c(C(=O)O)cn3C2CC2)CC1,–,≥ 25 µM,Stable,> 25 µM,–,Metabolite_Notdetected,≥ 25 µM,> 25 µM,≥ 25 µM,≥ 25 µM,≥ 25 µM,≥ 25 µM,IC50 [19]: 4.63 µM
